# Source: ChEMBL document CHEMBL2331108, “Synthesis and biological evaluation of a new series of hexahydro-2H-pyrano[3,2-c]quinolines as novel selective σ1 receptor ligands” (J Med Chem, 2013)
# Assays:
# [1] = Displacement of [3H]-Di-o-tolyguanidine from guinea pig sigma2 receptor after 120 mins by liquid scintillation counting analysis; parameters: species or system Cavia porcellus
# [2] = molecular target: Voltage-gated inwardly rectifying potassium channel KCNH2 (Homo sapiens, UniProt Q12809); assay: Binding affinity to human ERG channel by patch clamp assay
# Cytochrome P450 3A4 = Cytochrome P450 3A4 (Homo sapiens, UniProt P08684); assay: Inhibition of human recombinant CYP3A4; type: ADME
# Cytochrome P450 2D6 = Cytochrome P450 2D6 (Homo sapiens, UniProt P10635); assay: Inhibition of human recombinant CYP2D6; type: ADME
# Liver microsomes [3] = assay: Intrinsic clearance in rat liver microsomes assessed per milligram of protein; type: ADME, Microsome
# [4] = molecular target: 5-hydroxytryptamine receptor 2B (Homo sapiens, UniProt P41595); assay: Binding affinity to human 5-HT2B receptor
# Mus musculus [5] = assay: Antinociceptive activity in CD1 mouse assessed as inhibition of capsaicin-induced mechanical hypersensitivity at 80 mg/kg, po administered 30 mins before capsaicin-challenge measured after 15 mins; type: functional
# HepG2 [6] = assay: Cytotoxicity against human HepG2 cells up to 100 uM by MTT assay; type: cell-based
# Cytochrome P450 2C9 = Cytochrome P450 2C9 (Homo sapiens, UniProt P11712); assay: Inhibition of human recombinant CYP2C9; type: ADME
# Liver = assay: Intrinsic clearance in mouse liver microsomes assessed per milligram of protein; type: ADME, Microsome
# [7] = molecular target: Sigma non-opioid intracellular receptor 1 (Homo sapiens, UniProt Q99720); assay: Displacement of [3H]-(+)-pentazocine from human sigma1 receptor transfected in HEK293 cells after 120 mins by liquid scintillation counting analysis; type: cell-based
# Mus musculus [8] = assay: Antinociceptive activity in CD1 mouse assessed as inhibition of formalin-induced pain at 40 mg/kg, ip administered 15 mins before formalin-challenge measured after 15 to 30 mins; type: functional; conditions: route intraperitoneal
# Method in brief: (§1)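 Male CD1 mice, 6–8 weeks old (n = 8–12 per group), were dosed ip at 10 mL/kg in 0.5% HPMC vehicle. 15 min later, 20 μL of 2.5% formalin (0.92% formaldehyde) was injected into the right hind paw, midplantar. Licking/biting time was scored 0–5 min (phase I) and 15–30 min (phase II).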
# Cytochrome P450 1A2 = molecular target: T1, Cytochrome P450 1A2 (Homo sapiens, UniProt P05177); assay: Inhibition of human recombinant CYP1A2; type: ADME
# T1 sequence (P05177 whole entry): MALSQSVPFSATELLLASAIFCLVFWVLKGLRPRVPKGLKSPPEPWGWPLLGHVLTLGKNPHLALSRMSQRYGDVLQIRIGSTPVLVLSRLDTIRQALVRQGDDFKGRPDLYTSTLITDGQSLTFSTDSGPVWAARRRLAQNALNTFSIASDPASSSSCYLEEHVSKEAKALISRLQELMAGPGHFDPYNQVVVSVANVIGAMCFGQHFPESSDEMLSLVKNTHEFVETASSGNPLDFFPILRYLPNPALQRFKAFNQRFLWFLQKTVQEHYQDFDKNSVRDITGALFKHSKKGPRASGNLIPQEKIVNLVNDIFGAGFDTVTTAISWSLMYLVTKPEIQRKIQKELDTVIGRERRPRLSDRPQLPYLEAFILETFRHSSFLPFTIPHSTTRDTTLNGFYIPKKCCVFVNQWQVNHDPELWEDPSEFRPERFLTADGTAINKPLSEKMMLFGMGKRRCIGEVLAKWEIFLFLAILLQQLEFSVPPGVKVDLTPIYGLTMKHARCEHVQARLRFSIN
# Mus musculus [9] = assay: Antinociceptive activity in CD1 mouse assessed as inhibition of formalin-induced pain at 80 mg/kg, ip administered 15 mins before formalin-challenge measured after 15 to 30 mins; type: functional; conditions: route intraperitoneal; method in brief: as §1
# [10] = Dissociation constant, pKa of the compound; type: physicochemical
# Method in brief: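 pKa measured experimentally by pH-metric titration on an automated GlpKa instrument.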
# Salmonella typhimurium = assay: Genotoxicity in Salmonella typhimurium by Ames test; type: toxicity, organism-based; conditions: salmonella enterica subsp. enterica serovar typhimurium
# HepG2 [11] = assay: Cytotoxicity against human HepG2 cells up to 100 uM by neutral red uptake assay; type: cell-based
# Cytochrome P450 2C19 = Cytochrome P450 2C19 (Homo sapiens, UniProt P33261); assay: Inhibition of human recombinant CYP2C19; type: ADME
# Liver microsomes [12] = assay: Intrinsic clearance in human liver microsomes assessed per milligram of protein; type: ADME, Microsome
# [13] = Kinetic solubility of the compound; type: physicochemical; conditions: read-out: Kinetic_solubility
# Method in brief: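 Kinetic solubility: compound solution at 1% DMSO in phosphate buffer, pH 7.4, quantified by HPLC.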
# Mus musculus [14] = assay: Antinociceptive activity in ip dosed CD1 mouse assessed as inhibition of formalin-induced pain administered 15 mins before formalin-challenge measured after 15 to 30 mins; type: functional, organism-based; method in brief: as §1
# Sigma non-opioid intracellular receptor 1, sequence (Q99720 whole entry): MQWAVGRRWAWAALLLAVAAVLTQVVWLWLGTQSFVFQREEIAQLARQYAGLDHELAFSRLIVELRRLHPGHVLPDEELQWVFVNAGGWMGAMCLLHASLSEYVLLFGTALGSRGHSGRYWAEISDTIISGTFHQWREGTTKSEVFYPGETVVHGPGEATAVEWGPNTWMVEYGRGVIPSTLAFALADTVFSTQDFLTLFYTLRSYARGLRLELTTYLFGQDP
# 5-hydroxytryptamine receptor 2B, sequence (P41595 whole entry): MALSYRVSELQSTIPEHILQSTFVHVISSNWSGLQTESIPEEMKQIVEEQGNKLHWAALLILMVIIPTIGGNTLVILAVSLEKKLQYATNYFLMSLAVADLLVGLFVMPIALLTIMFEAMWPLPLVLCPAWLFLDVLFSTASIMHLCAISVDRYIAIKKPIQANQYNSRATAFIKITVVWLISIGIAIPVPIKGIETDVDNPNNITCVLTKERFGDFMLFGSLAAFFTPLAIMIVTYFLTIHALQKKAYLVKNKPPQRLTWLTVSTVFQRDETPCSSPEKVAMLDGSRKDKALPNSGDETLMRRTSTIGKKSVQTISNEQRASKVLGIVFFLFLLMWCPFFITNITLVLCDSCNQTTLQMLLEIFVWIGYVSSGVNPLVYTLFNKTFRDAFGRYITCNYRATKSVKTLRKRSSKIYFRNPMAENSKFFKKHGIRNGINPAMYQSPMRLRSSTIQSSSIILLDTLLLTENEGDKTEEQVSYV
# Cytochrome P450 2C19, sequence (P33261 whole entry): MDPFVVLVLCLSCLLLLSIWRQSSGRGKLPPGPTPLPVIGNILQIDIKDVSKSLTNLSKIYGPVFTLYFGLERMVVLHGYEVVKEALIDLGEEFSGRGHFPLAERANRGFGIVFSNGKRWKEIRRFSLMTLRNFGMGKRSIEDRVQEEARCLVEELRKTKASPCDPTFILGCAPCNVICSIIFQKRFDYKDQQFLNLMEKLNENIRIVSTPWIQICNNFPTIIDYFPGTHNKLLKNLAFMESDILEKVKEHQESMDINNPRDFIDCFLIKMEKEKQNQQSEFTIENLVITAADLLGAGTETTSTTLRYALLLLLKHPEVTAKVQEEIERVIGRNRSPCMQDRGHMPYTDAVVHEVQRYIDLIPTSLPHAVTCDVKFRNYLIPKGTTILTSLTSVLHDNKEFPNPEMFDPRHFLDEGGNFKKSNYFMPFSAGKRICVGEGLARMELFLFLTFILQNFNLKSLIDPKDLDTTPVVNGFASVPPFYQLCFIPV
# Cytochrome P450 2C9, sequence (P11712 whole entry): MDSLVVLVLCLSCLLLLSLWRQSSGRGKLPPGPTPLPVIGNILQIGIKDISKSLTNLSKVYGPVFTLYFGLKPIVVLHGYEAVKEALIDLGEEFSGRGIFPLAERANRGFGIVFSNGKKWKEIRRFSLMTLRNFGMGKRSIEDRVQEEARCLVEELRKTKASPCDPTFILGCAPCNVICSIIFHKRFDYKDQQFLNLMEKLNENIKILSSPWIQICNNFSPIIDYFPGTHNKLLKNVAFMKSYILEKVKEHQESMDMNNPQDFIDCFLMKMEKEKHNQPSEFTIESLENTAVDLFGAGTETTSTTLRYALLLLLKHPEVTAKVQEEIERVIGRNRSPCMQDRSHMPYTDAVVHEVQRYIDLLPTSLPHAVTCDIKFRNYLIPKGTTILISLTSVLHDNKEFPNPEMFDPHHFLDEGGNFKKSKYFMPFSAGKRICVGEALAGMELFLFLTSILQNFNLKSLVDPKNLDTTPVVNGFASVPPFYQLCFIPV
# Voltage-gated inwardly rectifying potassium channel KCNH2, sequence (Q12809 whole entry): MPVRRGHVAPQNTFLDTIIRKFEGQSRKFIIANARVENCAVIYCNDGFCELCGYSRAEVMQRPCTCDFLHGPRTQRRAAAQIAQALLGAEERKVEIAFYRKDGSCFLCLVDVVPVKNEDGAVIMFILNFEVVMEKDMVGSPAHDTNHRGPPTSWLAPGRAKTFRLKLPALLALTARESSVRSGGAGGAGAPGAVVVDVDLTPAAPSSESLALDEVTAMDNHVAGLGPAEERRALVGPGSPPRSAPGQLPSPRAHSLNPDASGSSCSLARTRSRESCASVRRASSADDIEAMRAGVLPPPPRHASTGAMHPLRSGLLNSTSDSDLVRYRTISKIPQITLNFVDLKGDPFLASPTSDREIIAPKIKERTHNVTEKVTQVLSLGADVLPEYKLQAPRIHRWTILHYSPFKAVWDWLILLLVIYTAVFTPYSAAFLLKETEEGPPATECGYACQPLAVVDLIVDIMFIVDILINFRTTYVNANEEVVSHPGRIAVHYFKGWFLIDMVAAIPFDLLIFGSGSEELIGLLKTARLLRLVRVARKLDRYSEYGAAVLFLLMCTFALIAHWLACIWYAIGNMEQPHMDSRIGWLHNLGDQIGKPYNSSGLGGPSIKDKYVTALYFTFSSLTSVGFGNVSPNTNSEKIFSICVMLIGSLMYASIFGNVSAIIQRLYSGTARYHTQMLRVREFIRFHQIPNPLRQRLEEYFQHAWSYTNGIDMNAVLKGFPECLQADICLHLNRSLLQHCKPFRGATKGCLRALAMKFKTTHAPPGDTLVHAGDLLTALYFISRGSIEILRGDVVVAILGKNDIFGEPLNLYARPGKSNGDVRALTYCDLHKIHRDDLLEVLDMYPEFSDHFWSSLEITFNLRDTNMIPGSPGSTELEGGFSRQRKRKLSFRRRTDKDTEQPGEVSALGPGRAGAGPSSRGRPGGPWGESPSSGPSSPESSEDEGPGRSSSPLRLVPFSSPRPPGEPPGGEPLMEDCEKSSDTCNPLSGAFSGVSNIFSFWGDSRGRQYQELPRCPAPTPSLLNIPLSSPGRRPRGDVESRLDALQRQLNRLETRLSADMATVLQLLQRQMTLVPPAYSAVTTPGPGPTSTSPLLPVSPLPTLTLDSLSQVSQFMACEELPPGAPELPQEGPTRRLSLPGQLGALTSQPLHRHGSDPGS
# Cytochrome P450 2D6, sequence (P10635 whole entry): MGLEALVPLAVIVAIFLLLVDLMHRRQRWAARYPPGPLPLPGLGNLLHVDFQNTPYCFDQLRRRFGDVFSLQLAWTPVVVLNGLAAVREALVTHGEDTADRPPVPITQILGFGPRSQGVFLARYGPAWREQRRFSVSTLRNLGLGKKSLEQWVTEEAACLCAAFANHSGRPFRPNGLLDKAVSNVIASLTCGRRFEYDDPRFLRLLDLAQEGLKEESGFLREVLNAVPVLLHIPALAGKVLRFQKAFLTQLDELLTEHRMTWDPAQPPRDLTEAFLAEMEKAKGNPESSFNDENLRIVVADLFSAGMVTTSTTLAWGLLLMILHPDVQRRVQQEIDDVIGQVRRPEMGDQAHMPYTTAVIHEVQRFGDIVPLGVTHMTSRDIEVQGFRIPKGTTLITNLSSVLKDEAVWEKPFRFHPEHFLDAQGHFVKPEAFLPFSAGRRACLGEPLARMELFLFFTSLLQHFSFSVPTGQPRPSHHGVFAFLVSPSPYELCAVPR
# Cytochrome P450 3A4, sequence (P08684 whole entry): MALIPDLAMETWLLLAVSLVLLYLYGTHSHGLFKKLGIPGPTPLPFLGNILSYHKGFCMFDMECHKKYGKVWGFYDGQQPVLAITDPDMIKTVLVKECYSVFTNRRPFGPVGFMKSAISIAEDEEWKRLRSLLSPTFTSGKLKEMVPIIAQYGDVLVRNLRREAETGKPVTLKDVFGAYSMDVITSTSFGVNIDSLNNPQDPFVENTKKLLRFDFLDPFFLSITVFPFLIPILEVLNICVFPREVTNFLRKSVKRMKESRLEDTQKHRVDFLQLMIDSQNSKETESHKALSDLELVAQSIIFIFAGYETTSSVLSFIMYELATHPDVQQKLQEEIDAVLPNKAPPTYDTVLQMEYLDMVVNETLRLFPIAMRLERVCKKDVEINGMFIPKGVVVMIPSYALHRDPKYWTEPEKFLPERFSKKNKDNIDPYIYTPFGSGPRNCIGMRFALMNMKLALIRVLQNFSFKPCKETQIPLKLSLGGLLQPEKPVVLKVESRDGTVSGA
SMILES,Ki [1] [nM],Ki [7] [nM],further results
Cc1cc(OCCN2CCOCC2)nn1-c1ccc2ccccc2c1,1000,,
CC(C)CCOc1ccc2c(c1)[C@H]1OCCC[C@H]1[C@@H](C1CCOCC1)N2 [listing 1 of 2 here],1000,30,IC50 [2]: > 10000 nM; IC50 (Cytochrome P450 3A4): > 5000 nM; IC50 (Cytochrome P450 2D6): > 5000 nM; CLH (Liver microsomes [3]): 21.7 µL/min; Ki [4]: 5300 nM; inhibition in vivo at 80 mg/kg (Mus musculus [5]): 63%; Activity (HepG2 [6]): Non-toxic; IC50 (Cytochrome P450 2C9): > 5000 nM; CLH (Liver): 15.1 µL/min; inhibition in vivo at 40 mg/kg (Mus musculus [8]): 40%; IC50 (Cytochrome P450 1A2): > 5000 nM; inhibition in vivo at 80 mg/kg (Mus musculus [9]): 81%; pKa [10]: 3.8; Activity (Salmonella typhimurium): Non-toxic; Activity (HepG2 [11]): Non-toxic; IC50 (Cytochrome P450 2C19): > 5000 nM; CLH (Liver microsomes [12]): 5 µL/min
CCCCCc1ccc2c(c1)[C@H]1OCCC[C@H]1[C@@H](C1CCCCC1)N2,1000,19,solubility kinetic [13]: < 1 µM
CCCCCc1ccc2c(c1)[C@@H]1OCCC[C@@H]1[C@H](C1CCCCC1)N2,1000,> 1000,
CC(C)CCOc1ccc2c(c1)[C@H]1OCCC[C@H]1[C@@H](C1CCCCC1)N2,1000,14,solubility kinetic [13]: < 1 µM
CC(C)CCOc1ccc2c(c1)[C@@H]1OCCC[C@@H]1[C@H](C1CCCCC1)N2,1000,> 1000,
CC(C)CCOc1ccc2c(c1)[C@@H]1OCCC[C@@H]1[C@H](C1CCOCC1)N2,1000,> 1000,
CC(C)CCOc1ccc2c(c1)[C@H]1OCCC[C@H]1[C@@H](C1CCOCC1)N2 [listing 2 of 2 here],,,inhibition (Mus musculus [14]): Dose-dependent effect
CCCCOc1ccc2c(c1)[C@H]1OCC[C@H]1[C@@H](C1CCCCC1)N2 (racemic),1000,> 1000,
CC(C)CCOc1ccc2c(c1)[C@H]1OCC[C@H]1[C@@H](C1CCCCC1)N2 (racemic),1000,108,
CCCCCc1ccc2c(c1)[C@H]1OCCC[C@H]1[C@@H](C(CC)CC)N2 (racemic),1000,410,
CCCCCc1ccc2c(c1)[C@H]1OCCC[C@H]1[C@@H](C1CCOCC1)N2 (racemic),1000,67,
CCCCOc1ccc2c(c1)[C@H]1OCCC[C@H]1[C@@H](C1CC1)N2 (racemic),1000,> 1000,
CCCCOc1ccc2c(c1)[C@H]1OCCC[C@H]1[C@@H](c1ccccc1)N2 (racemic),1000,> 1000,
CC(C)CCOc1ccc2c(c1)[C@H]1OCCC[C@H]1[C@@H](C1CCCC1)N2 (racemic),1000,124,
CC(C)CCOc1ccc2c(c1)[C@H]1OCCC[C@H]1[C@@H](C1CCOCC1)N2 (racemic),,84,
CC(C)CCOc1ccc2c(c1)[C@H]1OCCC[C@H]1[C@@H](C1CCNCC1)N2 (racemic),1000,536,
CCN1CCC([C@H]2Nc3ccc(OCCC(C)C)cc3[C@H]3OCCC[C@H]32)CC1 (racemic),1000,317,
CC(C)CCOc1ccc2c(c1)[C@H]1OCCC[C@H]1[C@@H](C1CCN(Cc3ccccc3)CC1)N2 (racemic),1000,15,solubility kinetic [13]: < 1 µM
CCCCCc1ccc2c(c1)[C@H]1OCCC[C@H]1[C@@H](C1CCCCC1)N2 (racemic),,43,

SMILES,Ki [1] [nM],Ki [7] [nM],further results
CC(C)CCOc1ccc2c(c1)[C@H]1OCCC[C@H]1[C@@H](C1CCCCC1)N2 (racemic),,52,
Clc1cccc(Oc2ccc3c(c2)[C@H]2OCCC[C@H]2[C@@H](C2CCCCC2)N3)c1 (racemic),1000,377,
Clc1cccc(Oc2ccc3c(c2)[C@H]2OCCC[C@H]2[C@H](C2CCCCC2)N3)c1 (racemic),1000,> 1000,
Clc1ccccc1Oc1ccc2c(c1)[C@H]1OCCC[C@H]1[C@@H](C1CCCCC1)N2 (racemic),1000,> 1000,
Clc1ccc(Oc2ccc3c(c2)[C@H]2OCCC[C@H]2[C@@H](C2CCCCC2)N3)cc1Cl (racemic),1000,79,
c1ccc(Oc2ccc3c(c2)[C@H]2OCCC[C@H]2[C@@H](C2CCCCC2)N3)cc1 (racemic),1000,> 1000,
c1ccc2c(c1)N[C@H](C1CCCCC1)[C@@H]1CCCO[C@H]21 (racemic),1000,> 1000,
CCCCc1ccc2c(c1)[C@H]1OCCC[C@H]1[C@@H](C1CCCCC1)N2 (racemic),1000,> 1000,
CCCCOc1ccc2c(c1)[C@H]1OCCC[C@H]1[C@@H](C1CCCCC1)N2 (racemic),1000,178,
Fc1ccc(COc2ccc3c(c2)[C@H]2OCCC[C@H]2[C@@H](C2CCCCC2)N3)cc1 (racemic),1000,> 1000,
c1cc2c(cc1C1CCCCC1)[C@H]1OCCC[C@H]1[C@@H](C1CCCCC1)N2 (racemic),1000,> 1000,
c1ccc(-c2ccc3c(c2)[C@H]2OCCC[C@H]2[C@@H](C2CCCCC2)N3)cc1 (racemic),1000,> 1000,
CCCNS(=O)(=O)c1ccc2c(c1)[C@H]1OCCC[C@H]1[C@@H](C1CCCCC1)N2 (racemic),1000,> 1000,
O=C(Nc1ccc2c(c1)[C@H]1OCCC[C@H]1[C@@H](C1CCCCC1)N2)c1ccccc1 (racemic),1000,> 1000,
Clc1ccc(Oc2ccc3c(c2)[C@H]2OCC[C@H]2[C@@H](C2CCCCC2)N3)cc1 (racemic),1000,302,
CCCCCc1ccc2c(c1)[C@H]1OCC[C@H]1[C@@H](C1CCCCC1)N2 (racemic),1000,245,
Clc1ccc(Oc2ccc3c(c2)[C@H]2OCCC[C@H]2[C@@H](C2CCCCC2)N3)cc1 (racemic),> 1000,194,solubility kinetic [13]: < 0.4 µM
Clc1ccc(Oc2ccc3c(c2)[C@H]2OCCC[C@H]2[C@H](C2CCCCC2)N3)cc1 (racemic),1000,> 1000,
O=C(CCCN1CCC(O)(c2ccc(Cl)cc2)CC1)c1ccc(F)cc1 [HALOPERIDOL],1000,,
